# Results of several laboratories.
# Each line is one published result; the experiments were not run side by side.
# Target: RAF proto-oncogene serine/threonine-protein kinase (RAF1, Homo sapiens, UniProt P04049)
Structure (SMILES),read-out,technique,concentration,remaining binding
O=C(Nc1cccnn1)N1CC(C/C=C/c2cncc(Oc3ccc(C(F)(F)F)cn3)n2)C1,cell-free assay,competition with immobilised ligand,1 µM,100%
Nc1ncc2c(n1)-c1c([nH]c3ccc(C#CC4CC4)cc13)CCCC2,binding,competition with immobilised ligand,1 µM,79%
O=C(c1ccc(Nc2nccc(-c3cc4ccccc4s3)n2)cc1)N1CCC(N2CCCC2)CC1,binding,competition with immobilised ligand,1 µM,84%
Cn1nc(C(=O)NCc2ccc(C(=O)O)cc2)cc1-c1ccc2[nH]ccc2c1,cell-free assay,competition with immobilised ligand,0.1 µM,70%
CCN1CCN(Cc2ccc(C(=O)Nc3ccc(C)c(Oc4ccc5c(c4)CC(=O)N5)c3)cc2C(F)(F)F)CC1,binding,competition with immobilised ligand,1 µM,95%
COc1cc(-c2cn(C3CCc4c(F)cccc4N(CC(F)(F)F)C3=O)nn2)ccc1-n1cnc(C)c1 (stereo not drawn),cell-free assay,competition with immobilised ligand,1 µM,100%
O=C(NCCCN1CCOCC1)c1ccc(Nc2ncc(Cl)c(-c3ccc(Cl)s3)n2)cc1,binding,competition with immobilised ligand,1 µM,89%
CNC(=O)Nc1ccc2c(c1)[C@@]1(CC2)OC(=O)N(CC(=O)N(Cc2ccc(F)cc2)[C@@H](C)C(F)(F)F)C1=O,cell-free assay,competition with immobilised ligand,1 µM,100%
N[C@@H]1CCN(c2nccc(-c3cnn4ncccc34)n2)C1,binding,,1 µM,80%
O=C(NC[C@@H]1[C@H]2CN(C(=O)OCc3cc(C(F)(F)F)cc(C(F)(F)F)c3)C[C@@H]12)c1ccc2[nH]nnc2c1,cell-free assay,competition with immobilised ligand,1 µM,100%
c1cnn2ncc(-c3ccnc(N4CCC45COC5)n3)c2c1,binding,,1 µM,73%
COc1cnc(Nc2cccc(S(N)(=O)=O)c2)nc1N1CCN(c2ccccc2)C(=O)C1,binding,competition with immobilised ligand,1 µM,98%
N#Cc1ccccc1CSc1nnc2c(n1)[nH]c1ccccc12,binding,competition with immobilised ligand,10 µM,100%
CC1CCCN1c1nccc(-c2cnn3ncccc23)n1 (stereo not drawn),binding,,1 µM,100%
O=C(NCC1CCOCC1)c1n[nH]cc1NC(=O)c1c(F)cccc1F,binding,competition with immobilised ligand,1 µM,58%
CN(C)c1ncc(F)c(-c2cnn3ncccc23)n1,binding,,1 µM,96%
CNC(=O)[C@@H]1CC[C@@H](n2c(-c3ccc4cnccc4c3)nc3ccc(C(=O)NCc4cccc(C(N)=O)c4)cc32)C1,binding,competition with immobilised ligand,1 µM,82%
COc1ccnn2ncc(-c3ccnc(N(C)C)n3)c12,binding,,1 µM,100%
c1cncc(-c2cccc(Nc3nccc(NC4CCCCC4)n3)c2)c1,binding,competition with immobilised ligand,10 µM,94%
Cc1cnc(Nc2ccc(C(=O)N3CCC(N4CCCC4)CC3)cc2)nc1-c1cc2ccccc2s1,binding,competition with immobilised ligand,1 µM,60%
Cn1cc(Cl)c2c(Oc3c(F)cc(Nc4cc(Cl)nc(N)n4)cc3F)ccnc21,cell-free assay,competition with immobilised ligand,0.1 µM,91%
C[C@@H]1CCN(c2nccc(-c3cnn4ncccc34)n2)C1,binding,,1 µM,100%
CN(c1ccnc(CNc2nc(Nc3ccc4c(c3)CC(=O)N4)ncc2C(F)(F)F)n1)S(C)(=O)=O,cell-free assay,competition with immobilised ligand,1 µM,85%
C[C@@H]1CN(c2ccc3ncc(-c4ccc5[nH]nc(C6CC6)c5c4)n3n2)C[C@H](C)O1,binding,competition with immobilised ligand,50 nM,100%
